Data from ChEMBL document CHEMBL3588763, “Styryl-N-phenyl-N'-(2-chloroethyl)ureas and styrylphenylimidazolidin-2-ones as new potent microtubule-disrupting agents using combretastatin A-4 as model” (Eur J Med Chem, 2015).
The source made the active and inactive calls. No cut-off for these calls is given here.

What was measured:
MCF7 = assay: Antiproliferative activity against human MCF7 cells assessed as cell growth inhibition after 48 hrs by sulforhodamine B assay; type: functional, cell-based; details: MCF7, 48 h
In short: (§1)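 NCI-style SRB screen with minor changes. Cells seeded per well in DMEM with 5% FBS: HT-29 4.0 x 10^3, M21 3.0 x 10^3, MCF-7 2.5 x 10^3, HT-1080 2.5 x 10^3. After 24 h, serially diluted drug was added at 50 µM to 1 nM final, DMSO <0.5%, for 48 h. Fixed with cold TCA, stained with SRB, read at 530–568 nm against plates fixed on treatment day. At least two experiments in triplicate, CV <10%.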

HT-29 = assay: Antiproliferative activity against human HT-29 cells assessed as cell growth inhibition after 48 hrs by sulforhodamine B assay; type: functional, cell-based; details: HT-29, 48 h; in short: as §1
M21 [1] = assay: Antiproliferative activity against human M21 cells assessed as cell growth inhibition after 48 hrs by sulforhodamine B assay; type: functional, cell-based; details: M21, 48 h; in short: as §1
[2] = Antiproliferative activity against human HT1080 cells assessed as cell growth inhibition after 48 hrs by sulforhodamine B assay; type: functional, cell-based; details: HT-1080, 48 h
[3] = target: T1, Tubulin beta (Homo sapiens) (UniProt P68371+Q9H4B7+Q13509+P04350+Q3ZCM7+P07437+Q13885+Q9BVA1+Q9BUF5+A6NNZ2); assay: Inhibition of N,N-ethylene-bis(iodoacetamide) binding to Tubulin beta colchicines-binding site in human M21 cells assessed as adduct formation at 910 nM by Western blot analysis; type: cell-based
[4] = target: T1, Tubulin beta (Homo sapiens); assay: Inhibition of N,N-ethylene-bis(iodoacetamide) binding to Tubulin beta colchicines-binding site in human M21 cells assessed as adduct formation at 2500 nM by Western blot analysis; type: cell-based
M21 [5] = assay: Induction of cell cycle arrest in human M21 cells assessed as cells accumulation at S phase at 46 nM after 24 hrs by flow cytometry (reference value: 22.2%); type: functional
M21 [6] = assay: Induction of cell cycle arrest in human M21 cells assessed as cells accumulation at subG1 phase at 46 nM after 24 hrs by flow cytometry (reference value: 1.2%); type: functional
M21 [7] = assay: Induction of cell cycle arrest in human M21 cells assessed as cells accumulation at G0/G1 phase at 46 nM after 24 hrs by flow cytometry (reference value: 54.5%); type: functional
M21 [8] = assay: Induction of cell cycle arrest in human M21 cells assessed as cells accumulation at G2/M phase at 46 nM after 24 hrs by flow cytometry (reference value: 22.1%); type: functional
[9] = target: T1, Tubulin beta (Homo sapiens); assay: Inhibition of N,N-ethylene-bis(iodoacetamide) binding to Tubulin beta colchicines-binding site in human M21 cells assessed as adduct formation at 410 nM by Western blot analysis; type: cell-based
M21 [10] = assay: Induction of microtubule depolymerization and cytoskeleton disruption in human M21 cells at 46 nM after 16 hrs by immunofluorescence assay
M21 [11] = assay: Induction of cell cycle arrest in human M21 cells assessed as cells accumulation at G0/G1 phase at 10 nM after 24 hrs by flow cytometry (reference value: 54.5%); type: functional
M21 [12] = assay: Induction of cell cycle arrest in human M21 cells assessed as cells accumulation at G2/M phase at 10 nM after 24 hrs by flow cytometry (reference value: 22.1%); type: functional
M21 [13] = assay: Induction of microtubule depolymerization and cytoskeleton disruption in human M21 cells at 10 nM after 16 hrs by immunofluorescence assay
M21 [14] = assay: Induction of cell cycle arrest in human M21 cells assessed as cells accumulation at S phase at 10 nM after 24 hrs by flow cytometry (reference value: 22.2%); type: functional
M21 [15] = assay: Induction of cell cycle arrest in human M21 cells assessed as cells accumulation at subG1 phase at 10 nM after 24 hrs by flow cytometry (reference value: 1.2%); type: functional
M21 [16] = assay: Induction of cell cycle arrest in human M21 cells assessed as cells accumulation at G2/M phase at 3100 nM after 24 hrs by flow cytometry (reference value: 22.1%); type: functional
[17] = target: T1, Tubulin beta (Homo sapiens); assay: Binding affinity to Tubulin beta in human M21 cells assessed as tubulin acylation at 3100 nM after 24 hrs by electrophoretic mobility shift assay; type: cell-based
M21 [18] = assay: Induction of microtubule depolymerization and cytoskeleton disruption in human M21 cells at 3100 nM after 16 hrs by immunofluorescence assay
M21 [19] = assay: Induction of cell cycle arrest in human M21 cells assessed as cells accumulation at S phase at 3100 nM after 24 hrs by flow cytometry (reference value: 22.2%); type: functional
M21 [20] = assay: Induction of cell cycle arrest in human M21 cells assessed as cells accumulation at G0/G1 phase at 3100 nM after 24 hrs by flow cytometry (reference value: 54.5%); type: functional
[21] = target: T1, Tubulin beta (Homo sapiens); assay: Binding affinity to Tubulin beta in human M21 cells assessed as tubulin acylation at 1500 nM after 24 hrs by electrophoretic mobility shift assay; type: cell-based
M21 [22] = assay: Induction of cell cycle arrest in human M21 cells assessed as cells accumulation at subG1 phase at 3100 nM after 24 hrs by flow cytometry (reference value: 1.2%); type: functional
M21 [23] = assay: Induction of cell cycle arrest in human M21 cells assessed as cells accumulation at S phase at 4100 nM after 24 hrs by flow cytometry (reference value: 22.2%); type: functional
M21 [24] = assay: Induction of cell cycle arrest in human M21 cells assessed as cells accumulation at G0/G1 phase at 4100 nM after 24 hrs by flow cytometry (reference value: 54.5%); type: functional
[25] = target: T1, Tubulin beta (Homo sapiens); assay: Binding affinity to Tubulin beta in human M21 cells assessed as tubulin acylation at 8200 nM after 24 hrs by electrophoretic mobility shift assay
M21 [26] = assay: Induction of microtubule depolymerization and cytoskeleton disruption in human M21 cells at 4100 nM after 16 hrs by immunofluorescence assay
M21 [27] = assay: Induction of cell cycle arrest in human M21 cells assessed as cells accumulation at subG1 phase at 4100 nM after 24 hrs by flow cytometry (reference value: 1.2%); type: functional
M21 [28] = assay: Induction of cell cycle arrest in human M21 cells assessed as cells accumulation at G2/M phase at 4100 nM after 24 hrs by flow cytometry (reference value: 22.1%); type: functional
M21 [29] = assay: Induction of cell cycle arrest in human M21 cells assessed as cells accumulation at subG1 phase at 24 nM after 24 hrs by flow cytometry (reference value: 1.2%); type: functional
M21 [30] = assay: Induction of cell cycle arrest in human M21 cells assessed as cells accumulation at G0/G1 phase at 24 nM after 24 hrs by flow cytometry (reference value: 54.5%); type: functional
M21 [31] = assay: Induction of cell cycle arrest in human M21 cells assessed as cells accumulation at G2/M phase at 24 nM after 24 hrs by flow cytometry (reference value: 22.1%); type: functional
M21 [32] = assay: Induction of cell cycle arrest in human M21 cells assessed as cells accumulation at S phase at 24 nM after 24 hrs by flow cytometry (reference value: 22.2%); type: functional
M21 [33] = assay: Induction of microtubule depolymerization and cytoskeleton disruption in human M21 cells at 24 nM after 24 hrs by immunofluorescence assay; type: functional, cell-based

Row | SMILES | IC50 (MCF7) | IC50 (HT-29) | IC50 (M21 [1]) | IC50 [2] | further results
1 | COc1cc(/C=C/c2ccc(NC(=O)NCCCl)cc2)cc(OC)c1OC | 20000 nM | 9500 nM | > 20000 nM | > 20000 nM | 
2 | Cc1cc(C)cc(/C=C/c2ccc(NC(=O)NCCCl)cc2)c1 | 19000 nM | 11000 nM | > 20000 nM | > 20000 nM | 
3 | Cc1cc(C)cc(/C=C/c2ccc(N3CCNC3=O)cc2)c1 | 16000 nM | 14000 nM | 17000 nM | > 20000 nM | 
4 | Cc1cc(C)cc(/C=C\c2ccc(N3CCNC3=O)cc2)c1 | 23 nM | 8.4 nM | 10 nM | 15 nM | inhibition [3]: Active; inhibition [4]: Active; Activity (M21 [5]): 8%; Activity (M21 [6]): 8.2%; Activity (M21 [7]): 5.4%; Activity (M21 [8]): 78.4%; inhibition [9]: Active; Activity (M21 [10]): Active
5 | COc1cc(/C=C\c2ccc(N3CCNC3=O)cc2)cc(OC)c1OC | 2.6 nM | 1.7 nM | 2.4 nM | 2.3 nM | Activity (M21 [11]): 4.2%; Activity (M21 [12]): 84.6%; inhibition [3]: Active; Activity (M21 [13]): Active; inhibition [4]: Active; Activity (M21 [14]): 6.1%; Activity (M21 [15]): 5.1%; inhibition [9]: Active
6 | CCNC(=O)Nc1ccc(/C=C/c2cc(C)cc(C)c2)cc1 | 20000 nM | > 20000 nM | > 20000 nM | > 20000 nM | 
7 | Cc1cc(C)cc(/C=C\c2ccc(NC(=O)NCCCl)cc2)c1 | 860 nM | 510 nM | 710 nM | 700 nM | Activity (M21 [16]): 68.6%; Activity [17]: Active; Activity (M21 [18]): Active; Activity (M21 [19]): 13.2%; Activity (M21 [20]): 5.7%; Activity [21]: Active; Activity (M21 [22]): 12.5%
8 | O=C(NCCCl)Nc1ccc(/C=C/c2cccc(Cl)c2)cc1 | 20000 nM | 12000 nM | > 20000 nM | > 20000 nM | 
9 | COc1cc(/C=C\c2ccc(NC(=O)NCCCl)cc2)cc(OC)c1OC | 1400 nM | 680 nM | 950 nM | 1400 nM | Activity (M21 [23]): 5.8%; Activity (M21 [24]): 3.9%; Activity [25]: Active; Activity (M21 [26]): Active; Activity (M21 [27]): 4.8%; Activity (M21 [28]): 85.5%
10 | COc1cc2c(c(OC)c1OC)-c1ccc(OC)c(=O)cc1[C@@H](NC(C)=O)CC2 [COLCHICINE] |  |  |  |  | Activity (M21 [29]): 2.4%; Activity (M21 [30]): 27.9%; Activity (M21 [31]): 57.9%; Activity (M21 [32]): 11.8%; Activity (M21 [33]): Active
